The source of these data is ChEMBL document CHEMBL4229364, “Structure-activity relationships of 2, 4-disubstituted pyrimidines as dual ERα/VEGFR-2 ligands with anti-breast cancer activity” (Eur J Med Chem, 2018).

The test system of one test is MCF7. The experiment in a line: Antiproliferative activity against human MCF7 cells after 48 hrs by MTT assay. Conditions: MCF7, 48 h. The class given is functional, cell-based. The method in brief: (§1)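 MTT assay. Cells were grown in RPMI1640 with 10% FBS and penicillin/streptomycin at 37°C, 5% CO2, seeded at 1×10^5/mL and rested 24 h. Compound was added at 4×10^-5 to 1×10^-6 mol/L for 48 h; controls received 1% DMSO. MTT (5 mg/mL) was added for 4 h in the dark and the formazan dissolved in DMSO. A490 was read and IC50 derived.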
(In general: Tetrazolium dyes change colour on reduction, which living cells bring about.)

For test [1], the target named is T1, Vascular endothelial growth factor receptor 2 (Homo sapiens, UniProt P35968). In words: Inhibition of VEGFR2 (unknown origin) using TK substrate after 1 hr by HTRF assay.
T1 sequence (P35968 whole entry): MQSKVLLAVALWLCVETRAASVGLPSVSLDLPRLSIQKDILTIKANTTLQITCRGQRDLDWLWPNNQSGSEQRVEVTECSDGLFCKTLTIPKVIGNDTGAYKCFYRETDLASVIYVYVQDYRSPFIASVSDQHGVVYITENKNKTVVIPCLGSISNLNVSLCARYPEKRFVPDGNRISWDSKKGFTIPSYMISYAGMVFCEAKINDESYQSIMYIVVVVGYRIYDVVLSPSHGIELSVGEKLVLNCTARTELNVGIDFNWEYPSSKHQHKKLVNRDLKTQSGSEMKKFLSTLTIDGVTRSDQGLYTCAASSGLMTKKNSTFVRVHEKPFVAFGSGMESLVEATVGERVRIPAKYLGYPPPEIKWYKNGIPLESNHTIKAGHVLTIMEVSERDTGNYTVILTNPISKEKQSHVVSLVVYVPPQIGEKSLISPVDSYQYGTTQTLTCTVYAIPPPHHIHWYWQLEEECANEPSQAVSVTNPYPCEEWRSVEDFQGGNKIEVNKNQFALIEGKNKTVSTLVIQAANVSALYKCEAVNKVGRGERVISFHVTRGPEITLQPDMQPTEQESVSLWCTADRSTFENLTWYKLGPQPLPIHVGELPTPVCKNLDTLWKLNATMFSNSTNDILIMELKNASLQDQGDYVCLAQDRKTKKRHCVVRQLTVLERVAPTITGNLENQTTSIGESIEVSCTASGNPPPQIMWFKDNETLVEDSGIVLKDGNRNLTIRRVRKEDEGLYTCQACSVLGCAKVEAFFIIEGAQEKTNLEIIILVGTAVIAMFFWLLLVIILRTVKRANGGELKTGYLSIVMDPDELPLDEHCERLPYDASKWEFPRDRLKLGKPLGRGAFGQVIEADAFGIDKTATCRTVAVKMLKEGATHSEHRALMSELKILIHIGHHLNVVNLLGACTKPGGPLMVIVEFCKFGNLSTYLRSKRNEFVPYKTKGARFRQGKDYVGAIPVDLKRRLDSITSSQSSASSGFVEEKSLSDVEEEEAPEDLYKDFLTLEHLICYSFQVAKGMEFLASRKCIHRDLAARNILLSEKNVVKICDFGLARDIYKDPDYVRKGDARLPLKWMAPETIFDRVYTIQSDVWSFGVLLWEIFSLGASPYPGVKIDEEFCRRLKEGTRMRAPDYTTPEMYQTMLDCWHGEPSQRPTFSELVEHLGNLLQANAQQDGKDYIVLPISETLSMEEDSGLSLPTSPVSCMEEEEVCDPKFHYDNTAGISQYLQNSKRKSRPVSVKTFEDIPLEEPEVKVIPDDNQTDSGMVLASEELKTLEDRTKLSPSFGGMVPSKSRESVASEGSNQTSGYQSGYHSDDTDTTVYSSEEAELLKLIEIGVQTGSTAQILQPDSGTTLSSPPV
Another test concerns Ishikawa. The experiment in a line: Antiproliferative activity against human Ishikawa cells after 48 hrs by MTT assay. The class given is functional, cell-based. The method in brief:
as §1

The next test concerns HUVEC. In words: Antiproliferative activity against HUVEC after 48 hrs by MTT assay. Conditions: Homo sapiens. The class given is functional, cell-based. The method in brief: as §1
In test [2] the target is T1, Vascular endothelial growth factor receptor 2. Conditions: at 10 µM.

Turning to `COc1ccc(-c2nc(Cl)c(-c3ccccc3)c(Nc3ccc(OCCN4CCCC4)cc3)n2)cc1`, the IC50 in the test on MCF7 is 7.84 µM; in test [1], > 1 µM; in the test with Ishikawa it was 3.81 µM; in the test with HUVEC, 5.02 µM. Also, the inhibition in test [2] turned out to be 49.4%.

Regarding `COc1ccc(-c2nc(Cl)c(-c3ccccc3)c(Nc3ccc(OCCN(C)C)cc3)n2)cc1`, the IC50 is 7.56 µM in the test on MCF7, > 1 µM in test [1], 6.34 µM with Ishikawa and 14.2 µM in the test with HUVEC. Besides, the inhibition in test [2] is 50.9%.

In the case of `COc1ccc(-c2nc(Cl)c(-c3ccccc3)c(Oc3ccc(OCCN(C)C)cc3)n2)cc1`, the IC50 in the test with MCF7 was 21.8 µM; in test [1], 0.101 µM; with Ishikawa it was 17.7 µM; in the test with HUVEC, 11.7 µM. The inhibition in test [2] came out at 90.9%.

Take `CCN(CC)CCOc1ccc(Nc2nc(-c3ccc(O)cc3)nc(Cl)c2-c2ccccc2)cc1`: the IC50 with MCF7 was 35.6 µM; in test [1], > 1 µM; with Ishikawa it was 12 µM; with HUVEC it was 8.81 µM. The compound further gave an inhibition in test [2] of 76.9%.

In the case of `COc1ccc(-c2nc(Cl)c(-c3ccccc3)c(Nc3ccc(NC(=O)CN4CCCC4)cc3)n2)cc1`, the IC50 is > 40 µM in the test with MCF7, 0.203 µM in test [1], > 40 µM in the test with Ishikawa and > 40 µM with HUVEC. In addition, the inhibition in test [2] was 87.3%.

For `COc1ccc(-c2nc(Cl)c(-c3ccccc3)c(Nc3ccc(NC(=O)CN(C)C)cc3)n2)cc1`, the IC50 in the test on MCF7 was 17.7 µM; in test [1], > 1 µM; in the test on Ishikawa, 17.1 µM; in the test on HUVEC, 10.3 µM. In test [2], this compound returned an inhibition of 50.8%.

In the case of `COc1ccc(-c2nc(Cl)cc(Nc3ccc(NC(=O)CN(C)C)cc3)n2)cc1`, the IC50 with MCF7 is > 40 µM; in test [1], > 1 µM; with Ishikawa it was > 40 µM; in the test with HUVEC, > 40 µM. This compound also returned an inhibition in test [2] of 66.2%.

As for `COc1ccc(-c2nc(Cl)cc(Nc3ccc(OCCN4CCCC4)cc3)n2)cc1`, the IC50 was 43.7 µM in the test on MCF7, > 1 µM in test [1], 17.3 µM in the test with Ishikawa and 11.3 µM in the test on HUVEC. Besides, the inhibition in test [2] came out at 51.9%.

As to `O=C(c1ccc(OCCN2CCCCC2)cc1)c1c(-c2ccc(O)cc2)sc2cc(O)ccc12` [RALOXIFENE], the figures for the IC50 in the test on MCF7 and with Ishikawa were 13.2 µM and 24.4 µM, respectively.

In the case of `CCN(CC)CCOc1ccc(Nc2nc(-c3ccc(OC)cc3)nc(Cl)c2-c2ccccc2)cc1`, the IC50 is 8.59 µM in the test with MCF7, 0.067 µM in test [1], 9.98 µM with Ishikawa and 4.34 µM in the test with HUVEC. Further, in test [2], the inhibition stood at 90.3%.

As to `CCN(CC)CC(=O)Nc1ccc(Nc2nc(-c3ccc(OC)cc3)nc(Cl)c2-c2ccccc2)cc1`, the IC50 in the test with MCF7 was > 40 µM; in test [1], > 1 µM; in the test on Ishikawa, > 40 µM; in the test with HUVEC, > 40 µM. Further, the inhibition in test [2] is 40.2%.

`CCN(CC)CCOc1ccc(Oc2nc(-c3ccc(OC)cc3)nc(Cl)c2-c2ccccc2)cc1`: the IC50 in the test with MCF7 was > 40 µM; in test [1], > 1 µM; with Ishikawa, 23.5 µM; with HUVEC, 15.1 µM. Further, in test [2], the inhibition was 60.2%.

Regarding `CC/C(=C(\c1ccccc1)c1ccc(OCCN(C)C)cc1)c1ccccc1` [TAMOXIFEN], the IC50 came out at 15.5 µM in the test on MCF7 and 26.5 µM in the test with Ishikawa.

With `CCN(CC)CC(=O)Nc1ccc(Nc2cc(Cl)nc(-c3ccc(OC)cc3)n2)cc1`, the IC50 was > 40 µM with MCF7, > 1 µM in test [1], 5.81 µM in the test with Ishikawa and 15 µM with HUVEC. Moreover, the inhibition in test [2] stood at 44%.

Turning to `COc1ccc(-c2nc(Cl)cc(Nc3ccc(OCCN(C)C)cc3)n2)cc1`, the IC50 is 3.54 µM with MCF7, > 1 µM in test [1], 5.67 µM in the test with Ishikawa and 6.31 µM in the test on HUVEC. Moreover, in test [2], the inhibition amounted to 40%.

Usually IC50 stands for the concentration needed to halve the response being measured. Read a low IC50 as higher potency. The inhibition is the change of the read-out against control, counted positive when it falls. Higher therefore signals strong suppression.
